Data published in ChEMBL document CHEMBL4706571, “Structure-activity relationship study of tryptophan-based butyrylcholinesterase inhibitors” (Eur J Med Chem, 2020).
Activity calls are given as the source filed them.

Legend:
[1] = target: Cholinesterase (Homo sapiens, UniProt P06276); assay: Inhibition of human BChE using butyrylthiocholineiodide as substrate measured for 5 mins by Ellman's method
Procedure, shortened: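 Human BChE at about 1 nM was preincubated for 5 min at 20 °C with compound and Ellman's reagent in 0.1 M phosphate buffer, pH 8.0, with 1% final DMSO. The reaction was started with butyrylthiocholine iodide and A412 read for 1 min from initial rates. Activity was corrected by an enzyme-free buffer blank. IC50 was fitted from at least seven concentrations.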

[2] = target: Acetylcholinesterase (Homo sapiens, UniProt P22303); assay: Inhibition of human AChE using acetylthiocholine iodide as substrate measured for 5 mins by Ellman's method
Sequence of Acetylcholinesterase (P22303 whole entry): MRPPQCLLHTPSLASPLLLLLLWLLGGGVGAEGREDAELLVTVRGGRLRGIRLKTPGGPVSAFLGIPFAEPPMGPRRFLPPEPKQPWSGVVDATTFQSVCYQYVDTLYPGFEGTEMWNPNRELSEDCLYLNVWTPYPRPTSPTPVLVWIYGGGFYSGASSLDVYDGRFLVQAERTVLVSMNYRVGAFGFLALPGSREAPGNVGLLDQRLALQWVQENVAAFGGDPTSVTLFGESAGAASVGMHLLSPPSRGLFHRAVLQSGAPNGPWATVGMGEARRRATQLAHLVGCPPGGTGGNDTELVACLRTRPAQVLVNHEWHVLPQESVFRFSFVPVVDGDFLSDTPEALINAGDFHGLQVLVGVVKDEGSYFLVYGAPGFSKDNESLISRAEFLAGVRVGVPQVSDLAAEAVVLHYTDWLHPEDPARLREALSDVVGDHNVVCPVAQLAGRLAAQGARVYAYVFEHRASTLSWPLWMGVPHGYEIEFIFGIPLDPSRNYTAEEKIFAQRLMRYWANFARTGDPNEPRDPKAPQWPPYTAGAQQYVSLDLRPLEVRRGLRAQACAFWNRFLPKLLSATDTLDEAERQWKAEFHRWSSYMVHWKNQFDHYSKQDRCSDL
Procedure, shortened: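 Human AChE at about 50 pM was preincubated for 5 min at 20 °C with compound (DMSO stock) and Ellman's reagent in 0.1 M phosphate buffer, pH 8.0, with 1% final DMSO. Acetylthiocholine iodide was then added and A412 followed for 1 min. Residual activity = (vi − b)/(vo − b), with b a blank lacking enzyme. IC50 used at least seven concentrations.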

[3] = test system: Mus musculus; assay: Anti-amnesic activity in CD-1 mouse model of scopolamine-induced memory impairment assessed as step-through latency time to enter dark compartment in retention trail on day 2 at 10 to 30 mg/kg, ip administered 60 mins before trail by passive avoidance test; format: functional, organism-based; conditions: dose 10-30 mg/kg
Procedure, shortened: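 CD-1 mice, passive avoidance: scopolamine 1 mg/kg s.c. in 0.9% saline 30 min before trial; test article suspended in 1% Tween 80, i.p. 60 min before trial (controls 1% Tween 80 i.p.). Acquisition trial: 30 s in lit compartment, gate opened, step-through latency to dark chamber recorded; retention trial 24 h later. n = 8–9.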

[4] = test system: Mus musculus; assay: Cognitive enhancing effect in C57BL/6J mouse model of scopolamine-induced memory impairment model assessed as escape latency time at 10 to 30 mg/kg, ip administered for 7 days and 60 mins before trail by Morris water maze test relative to control; format: functional, organism-based; conditions: dose 10-30 mg/kg, time 7.0 day
[5] = test system: Mus musculus; assay: Cognitive enhancing effect in intraperitoneally dosed C57BL/6J mouse model of scopolamine-induced memory impairment assessed as enhancement of long-term memory retrieval by measuring latency time to find former escape box location in acquisition phase measured on day 12 by Barnes maze test; format: functional, organism-based
Procedure, shortened: (§1)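 C57BL/6J mice, Barnes maze: scopolamine 1 mg/kg s.c. 30 min before first daily trial; compound in 1% Tween 80 i.p. 60 min before, daily during 4-day acquisition (four trials/day, 15-min intervals). Drug-off probe day 5 (short-term) and day 12 (long-term): escape box removed, 90 s exploration, latency to former box location and primary errors recorded. n = 7–9; one-way ANOVA, Dunnett's.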

[6] = Neurotoxicity in mouse assessed as effect in locomotor activity at 30 mg/kg, ip measured up to 60 mins by rotarod test; format: toxicity, organism-based; conditions: in vivo, 1 h
Procedure, shortened: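 Mice trained 3 consecutive days on rotarod (2 cm rod, 18 rpm); 24 h later dosed i.p. with 30 mg/kg in 1% Tween 80 or vehicle, tested after 60 min at 6, 18 and 24 rpm. Motor impairment defined as failure to stay on for 60 s; expressed as mean time on rod.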

[7] = test system: Mus musculus; assay: Cognitive enhancing effect in intraperitoneally dosed C57BL/6J mouse model of scopolamine-induced memory impairment assessed as enhancement of learning abilities and working memory by measuring escape latency time to reach target in acquisition phase measured on day 5 by Barnes maze test; format: functional, organism-based; procedure, shortened: as §1
[8] = test system: Mus musculus; assay: Cognitive enhancing effect in intraperitoneally dosed C57BL/6J mouse model of scopolamine-induced memory impairment assessed as enhancement of short-term memory retrieval by measuring latency time to find former escape box location in acquisition phase measured on day 5 by Barnes maze test; format: functional, organism-based; procedure, shortened: as §1

Sequence of Cholinesterase (P06276 whole entry): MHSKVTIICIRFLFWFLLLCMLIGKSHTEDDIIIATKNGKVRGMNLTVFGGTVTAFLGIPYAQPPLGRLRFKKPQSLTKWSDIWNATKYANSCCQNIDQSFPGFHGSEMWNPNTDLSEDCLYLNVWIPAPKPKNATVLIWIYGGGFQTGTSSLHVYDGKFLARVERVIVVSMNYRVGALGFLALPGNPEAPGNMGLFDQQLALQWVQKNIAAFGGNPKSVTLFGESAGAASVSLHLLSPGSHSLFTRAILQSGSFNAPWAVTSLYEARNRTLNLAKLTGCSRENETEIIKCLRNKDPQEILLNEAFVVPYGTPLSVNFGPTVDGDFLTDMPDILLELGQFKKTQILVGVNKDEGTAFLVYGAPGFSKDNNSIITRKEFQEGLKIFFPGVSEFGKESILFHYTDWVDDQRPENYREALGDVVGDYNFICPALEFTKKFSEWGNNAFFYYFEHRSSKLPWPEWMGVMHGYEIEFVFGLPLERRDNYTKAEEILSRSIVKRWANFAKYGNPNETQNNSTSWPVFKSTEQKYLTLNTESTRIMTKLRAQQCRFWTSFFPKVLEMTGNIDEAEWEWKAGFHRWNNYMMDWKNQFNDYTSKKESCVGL

Structure (SMILES) | IC50 [1] [nM] | also measured
CCCCN[C@@H](Cc1c[nH]c2ccccc12)C(=O)NCCC1CCCN(Cc2ccccc2)C1 (mixture of isomers) | 9 | 
CCCCN[C@@H](Cc1c[nH]c2ccccc12)C(=O)NCCC1CCCN(Cc2c(F)c(F)cc(F)c2F)CC1 (mixture of isomers) | 5.9 | 
CCCCN[C@@H](CC(C)C)C(=O)NCCC1CCCCCC1 | 36300 | 
CCCCN[C@@H](Cc1c[nH]c2ccccc12)C(=O)NCCC1CCN(Cc2ccccc2)CC1 | 2 | IC50 [2]: 25400 nM
CCCCN[C@@H](Cc1c[nH]c2ccccc12)C(=O)NCCC1CCN(c2ccccc2)CC1 | 5.6 | 
CCCCN[C@@H](Cc1ccccc1)C(=O)NCCC1CCCCCC1 | 609 | 
CCCCN(CCCC)[C@@H](Cc1c[nH]c2ccccc12)C(=O)N1CCC(Cc2ccccc2)CC1 | 76 | 
CCCCN[C@@H](Cc1c[nH]c2ccccc12)C(=O)NCCC1CCCN(Cc2ccccc2)CC1 (mixture of isomers) | 2.8 | IC50 [2]: 16000 nM
CCCCN[C@@H](Cc1c[nH]c2ccccc12)C(=O)NCCC1CCCC(c2ccccc2)C1 (mixture of isomers) | 6.6 | 
CCCCN[C@@H](Cc1c[nH]c2ccccc12)C(=O)NCCC1CCN(CCc2ccccc2)CC1 | 3.8 | 
CCCCN[C@@H](Cc1c[nH]c2ccccc12)C(=O)NCCC1CCCCCC1 | 22 | Activity [3]: inactive; Activity [4]: inactive; Activity [5]: Active; Activity [6]: Non-Toxic; Activity [7]: inactive; Activity [8]: inactive
CCCCN[C@@H](Cc1c[nH]c2ccccc12)C(=O)N1CCCC1c1ccccc1 (stereo partly drawn) | 990 | 
CCCCN[C@@H](Cc1c[nH]c2ccccc12)C(=O)NCCC1CCN(CC2CCN(C)CC2)CC1 | 6600 | IC50 [2]: 29700 nM
CCCCN[C@@H](Cc1c[nH]c2ccccc12)C(=O)NCCC1CCCN(Cc2ccc(OC)cc2)CC1 (mixture of isomers) | 100 | 
